The list is a sample of the results.
Apaf-1 act: human Apaf-1 activation; O14727; Apaf-1 apoptosome caspase-3 activation, DEVD-Rh110 fluorescence; hits give low values; activity change, negative = activation, % at 20 µM; 330,000 compounds, 0.31% hits; AID 489031;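 active = activity change at or below -40% at 20 µM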
Target sequence (O14727 whole entry, looked up): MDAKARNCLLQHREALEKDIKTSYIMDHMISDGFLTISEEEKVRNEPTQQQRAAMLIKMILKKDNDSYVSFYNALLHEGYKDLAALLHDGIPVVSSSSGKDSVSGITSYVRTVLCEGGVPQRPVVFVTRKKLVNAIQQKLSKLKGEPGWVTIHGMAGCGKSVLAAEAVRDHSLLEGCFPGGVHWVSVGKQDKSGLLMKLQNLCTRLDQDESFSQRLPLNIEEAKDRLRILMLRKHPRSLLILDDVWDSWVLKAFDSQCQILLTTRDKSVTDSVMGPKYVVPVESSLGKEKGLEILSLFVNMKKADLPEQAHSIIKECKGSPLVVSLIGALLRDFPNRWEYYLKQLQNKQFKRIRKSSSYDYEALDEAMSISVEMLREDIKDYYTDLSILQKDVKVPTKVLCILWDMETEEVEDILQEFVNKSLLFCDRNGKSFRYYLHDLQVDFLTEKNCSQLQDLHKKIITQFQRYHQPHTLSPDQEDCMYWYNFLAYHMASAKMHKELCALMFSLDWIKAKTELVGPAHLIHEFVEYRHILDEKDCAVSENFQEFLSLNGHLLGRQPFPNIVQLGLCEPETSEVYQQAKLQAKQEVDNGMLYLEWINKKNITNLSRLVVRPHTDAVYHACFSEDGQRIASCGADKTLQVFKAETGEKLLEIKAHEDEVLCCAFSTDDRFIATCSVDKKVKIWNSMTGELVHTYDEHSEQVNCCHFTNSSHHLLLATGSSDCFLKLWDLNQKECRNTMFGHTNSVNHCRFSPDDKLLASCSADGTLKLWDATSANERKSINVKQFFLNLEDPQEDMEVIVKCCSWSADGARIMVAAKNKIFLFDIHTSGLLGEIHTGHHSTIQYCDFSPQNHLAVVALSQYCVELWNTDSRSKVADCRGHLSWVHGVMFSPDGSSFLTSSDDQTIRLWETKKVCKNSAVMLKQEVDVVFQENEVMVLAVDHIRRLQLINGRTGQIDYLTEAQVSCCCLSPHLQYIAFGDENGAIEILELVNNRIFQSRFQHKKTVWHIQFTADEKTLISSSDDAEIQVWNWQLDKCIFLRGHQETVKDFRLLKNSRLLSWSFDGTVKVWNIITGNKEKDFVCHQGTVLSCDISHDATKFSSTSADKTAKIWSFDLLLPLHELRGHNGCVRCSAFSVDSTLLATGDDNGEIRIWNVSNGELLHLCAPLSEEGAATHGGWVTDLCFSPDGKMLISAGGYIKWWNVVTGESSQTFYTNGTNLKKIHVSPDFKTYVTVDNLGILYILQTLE
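Schedule: 30 min preincubation, 50 min reaction, room temperature / System: biochemical Apaf-1 apoptosome reconstitution / Medium: 20 mM HEPES pH 7.5 with CHAPS, BSA / Evaluation: Caspase-3 cleavage activity downstream of Apaf-1 activation / Detection: Caspase-3-released Rh110 fluorescence, 540 nm emission, 480 nm excitation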
Rh110 act interf: interferes with Rh110 fluorescence, flagging false Apaf-1 activators; shares compounds with Apaf-1 act; Rh110 fluorescence interference, quenched caspase reaction, Ex480/Em540; fluorescence interference (activity change), % at 20 µM, hits read low; 980 tested, under 10 active; AID 504616;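 active = mean activity change at or below -40% when tested at 20 µM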
Apaf-1 act conf2: Apaf-1 (human) activation, single-dose confirmed; reconstituted apoptosome caspase-3 activity, DEVD-Rh110 fluorescence; hits give low values; shares compounds with Apaf-1 act; activity change, negative = activation, % at 20 µM; AID 504617; 980 compounds, 5% hits;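 active = mean activity change at or below -40%, meaning activation of 40% or more, at 20 µM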
* = called active by the depositor.

For Cc1c2ccncc2c(C)c2c1[nH]c1ccccc12 the results were Apaf-1 act 67.5.
For NCCc1ccc(OCc2ccccc2)c(OCc2ccccc2)c1 the results were Apaf-1 act 46.5.
`COC(=O)C1=C(c2ccc(Cl)c(C(F)(F)F)c2)C[C@@H]2CC[C@H]1N2C(=O)NCCOc1ccc(OC)cc1` gave Apaf-1 act 40.0.
CCCN1CCc2cc(O)cc3c2[C@H]1Cc1ccc(O)c(O)c1-3 was read as Apaf-1 act 44.7.
COCCCn1c(N)c(C(=O)Nc2ccccc2)c2nc3ccccc3nc21 was read as Apaf-1 act 51.4.
Screening COC(=O)C1=C(c2ccc(F)cc2OCc2ccccc2)C[C@@H]2CC[C@H]1N2C(=O)NC1CCN(Cc2ccccc2)CC1 returned Apaf-1 act 53.1.
For CC(C)CC(N(C)C)C1(c2ccc(Cl)cc2)CCC1 (stereo not given) the results were Apaf-1 act 5.1.
`COCCNC(=O)c1c(NC(=O)c2ccco2)n(Cc2ccccc2)c2nc3ccccc3nc12` gave Apaf-1 act 52.8.
Fc1ccc(C(OCCN2CCN(CCCc3ccccc3)CC2)c2ccc(F)cc2)cc1 was read as Apaf-1 act 55.9.
N#Cc1ccc(/C=C/C(=O)O)cc1 was read as Apaf-1 act -498.8*, Rh110 act interf 9.3 and Apaf-1 act conf2 8.8.
`NS(=O)(=O)c1ccc(N=Nc2c(O)[nH]c(=S)[nH]c2=O)cc1` gave Apaf-1 act -137.8*, Rh110 act interf 3.8 and Apaf-1 act conf2 4.1.
Screening Cc1[nH]n(-c2ccccc2)c(=O)c1C(c1ccc([N+](=O)[O-])cc1)c1c(C)[nH]n(-c2ccccc2)c1=O returned Apaf-1 act 78.6.
For C[n+]1c(-c2ccccc2)c2cc(N)ccc2c2ccc(N)cc21 the results were Apaf-1 act 97.6.
Screening Cn1ncnc2c(=O)n(C)c(=O)nc1-2 returned Apaf-1 act 98.9.
`COCCCn1c(N)c(C(=O)OC(C)COC)c2nc3ccccc3nc21` (stereo not given) gave Apaf-1 act 74.3.
Screening CCC(C)NC(=O)c1c(N)n(CCCOC)c2nc3ccccc3nc12 (stereo not given) returned Apaf-1 act 90.9.
C=CCN1C(=O)NC(=O)C(Cc2ccc(OC)c(OC)c2)C1=O (stereo not given) was read as Apaf-1 act -549.5*, Rh110 act interf 5.6 and Apaf-1 act conf2 15.0.
For COc1cc2c3c(c1OC)Oc1ccc(cc1)C[C@H]1c4c(cc(OC)c(OC)c4Oc4ccc(cc4)C[C@@H]3N(C)CC2)CCN1C the results were Apaf-1 act 45.0.
Screening O=C(c1ccc2c(c1)ncn2-c1ccc(F)cc1F)N1CCC2(CC1)OCCO2 returned Apaf-1 act -75.9*, Rh110 act interf 8.4 and Apaf-1 act conf2 5.5.
O=[N+]([O-])c1ccc(NCCCN2CCOCC2)c2ncccc12 was read as Apaf-1 act 40.4.
Screening O=[N+]([O-])c1ccc(N2CCCNCC2)c2ncccc12 returned Apaf-1 act 44.9.
For CCC(C)NC(=O)c1c(N)n(CC2CCCO2)c2nc3ccccc3nc12 (stereo not given) the results were Apaf-1 act 94.5.
CN(C)[C@@H]1C(=O)C(C(N)=O)=C(O)[C@@]2(O)C(=O)C3=C(O)c4c(O)cccc4[C@@](C)(O)C3[C@H](O)C12 (stereo not given in full) was read as Apaf-1 act -1.5.
For COCCCn1c(N)c(C(=O)NCc2ccco2)c2nc3ccccc3nc21 the results were Apaf-1 act 94.6.
For Nc1c(C(=O)NCCN2CCOCC2)c2nc3ccccc3nc2n1Cc1ccccc1 the results were Apaf-1 act 82.3.
For CC(Cc1ccccc1)NC(=O)NC(C)Cc1ccccc1 (stereo not given) the results were Apaf-1 act -182.0*, Rh110 act interf -7.7 and Apaf-1 act conf2 5.0.
For CCCCCCCCCCCCCCCC[N+](C)(C)C the results were Apaf-1 act 84.9.
`Nc1c(C(=O)OCc2ccccc2)c2nc3ccccc3nc2n1Cc1cccs1` gave Apaf-1 act 86.0.
`N=c1n(CCO)c2ccccc2n1Cc1ccccc1` gave Apaf-1 act -112.5*, Rh110 act interf 8.3 and Apaf-1 act conf2 11.0.
Screening CCC(C)NC(=O)c1c(N)n(Cc2ccc3c(c2)OCO3)c2nc3ccccc3nc12 (stereo not given) returned Apaf-1 act 96.1.
Screening Cc1ccc(-c2ccc(=O)n(CCC(=O)N3CCC4(CC3)OCCO4)n2)cc1 returned Apaf-1 act -49.2*, Rh110 act interf 2.3 and Apaf-1 act conf2 11.1.
For COc1ccc2c(c1)NP(=S)(Oc1ccccc1)N2 (stereo not given) the results were Apaf-1 act 50.1.
